# From ChEMBL document CHEMBL4819122, “Novel 4-(piperazin-1-yl)quinolin-2(1H)-one bearing thiazoles with antiproliferative activity through VEGFR-2-TK inhibition” (Bioorg Med Chem, 2021)
# Activity calls are given as the source filed them. No cut-off for these calls is given here.
# How the values were obtained:
# [1] = tested on: K562; test: Cytotoxicity against human K-562 assessed as growth inhibition at 10 uM by NCI protocol relative to control; assay type: functional; conditions: read-out: GI
# Method in brief: (§1)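 Run by NCI as a single-dose screen at 10 μM across the sixty-cell-line panel, which covers nine human tumour tissue types. The read-out is percent growth inhibition of treated cells relative to untreated cells.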
# [2] = tested on: MOLT-4; test: Cytotoxicity against human MOLT-4 assessed as growth inhibition at 10 uM by NCI protocol relative to control; assay type: functional; conditions: read-out: GI; method in brief: as §1
# [3] = tested on: RPMI-8226; test: Cytotoxicity against human RPMI-8226 assessed as growth inhibition at 10 uM by NCI protocol relative to control; assay type: functional; conditions: read-out: GI; method in brief: as §1
# [4] = tested on: A549; test: Cytotoxicity against human A549 assessed as growth inhibition at 10 uM by NCI protocol relative to control; assay type: functional; conditions: read-out: GI; method in brief: as §1
# [5] = tested on: EKVX; test: Cytotoxicity against human EKVX assessed as growth inhibition at 10 uM by NCI protocol relative to control; assay type: functional; conditions: read-out: GI; method in brief: as §1
# [6] = tested on: HOP-92; test: Cytotoxicity against human HOP-92 assessed as growth inhibition at 10 uM by NCI protocol relative to control; assay type: functional; conditions: read-out: GI; method in brief: as §1
# [7] = tested on: NCI-H23; test: Cytotoxicity against human NCI-H23 assessed as growth inhibition at 10 uM by NCI protocol relative to control; assay type: functional; conditions: read-out: GI; method in brief: as §1
# [8] = tested on: NCI-H460; test: Cytotoxicity against human NCI-H460 assessed as growth inhibition at 10 uM by NCI protocol relative to control; assay type: functional; conditions: read-out: GI; method in brief: as §1
# [9] = tested on: HCC 2998; test: Cytotoxicity against human HCC-2998 assessed as growth inhibition at 10 uM by NCI protocol relative to control; assay type: functional; conditions: read-out: GI; method in brief: as §1
# [10] = tested on: HT-29; test: Cytotoxicity against human HT29 assessed as growth inhibition at 10 uM by NCI protocol relative to control; assay type: functional; conditions: read-out: GI; method in brief: as §1
# [11] = tested on: KM12; test: Cytotoxicity against human KM12 assessed as growth inhibition at 10 uM by NCI protocol relative to control; assay type: functional; conditions: read-out: GI; method in brief: as §1
# [12] = tested on: SW-620; test: Cytotoxicity against human SW-620 assessed as growth inhibition at 10 uM by NCI protocol relative to control; assay type: functional; conditions: read-out: GI
# Method in brief: (§2)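 Run by the NCI under its standard protocol: one dose of 10 μM against a sixty-line panel from nine human tumour tissues. Result given as percent growth inhibition of treated cells relative to untreated cells.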
# [13] = tested on: SF-268; test: Cytotoxicity against human SF-268 assessed as growth inhibition at 10 uM by NCI protocol relative to control; assay type: functional; conditions: read-out: GI; method in brief: as §1
# [14] = tested on: SF-295; test: Cytotoxicity against human SF-295 assessed as growth inhibition at 10 uM by NCI protocol relative to control; assay type: functional; conditions: read-out: GI; method in brief: as §1
# [15] = tested on: SF-539; test: Cytotoxicity against human […] assessed as growth inhibition at 10 uM by NCI protocol relative to control; assay type: functional; conditions: read-out: GI; method in brief: as §1
# [16] = tested on: SNB-75; test: Cytotoxicity against human SNB-75 assessed as growth inhibition at 10 uM by NCI protocol relative to control; assay type: functional; conditions: read-out: GI; method in brief: as §2
# [17] = tested on: U-251; test: Cytotoxicity against human U251 assessed as growth inhibition at 10 uM by NCI protocol relative to control; assay type: functional; conditions: read-out: GI; method in brief: as §2
# [18] = tested on: LOX IMVI; test: Cytotoxicity against human LOX IMVI assessed as growth inhibition at 10 uM by NCI protocol relative to control; assay type: functional; conditions: read-out: GI; method in brief: as §1
# [19] = tested on: Malme-3M; test: Cytotoxicity against human MALME-3M assessed as growth inhibition at 10 uM by NCI protocol relative to control; assay type: functional; conditions: read-out: GI; method in brief: as §1
# [20] = tested on: MDA-MB-435; test: Cytotoxicity against human MDA-MB-435 assessed as growth inhibition at 10 uM by NCI protocol relative to control; assay type: functional, cell-based; method in brief: as §1
# [21] = tested on: SK-MEL-2; test: Cytotoxicity against human SK-MEL-2 assessed as growth inhibition at 10 uM by NCI protocol relative to control; assay type: functional; conditions: read-out: GI; method in brief: as §1
# [22] = tested on: SK-MEL-28; test: Cytotoxicity against human SK-MEL-28 assessed as growth inhibition at 10 uM by NCI protocol relative to control; assay type: functional; conditions: read-out: GI; method in brief: as §1
# [23] = tested on: SK-MEL-5; test: Cytotoxicity against human SK-MEL-5 assessed as growth inhibition at 10 uM by NCI protocol relative to control; assay type: functional; conditions: read-out: GI; method in brief: as §1
# [24] = tested on: UACC-257; test: Cytotoxicity against human UACC-257 assessed as growth inhibition at 10 uM by NCI protocol relative to control; assay type: functional; conditions: read-out: GI; method in brief: as §2
# [25] = tested on: UACC-62; test: Cytotoxicity against human UACC-62 assessed as growth inhibition at 10 uM by NCI protocol relative to control; assay type: functional; conditions: read-out: GI; method in brief: as §2
# [26] = tested on: IGROV-1; test: Cytotoxicity against human IGROVI assessed as growth inhibition at 10 uM by NCI protocol relative to control; assay type: functional; conditions: read-out: GI; method in brief: as §1
# [27] = tested on: OVCAR-4; test: Cytotoxicity against human OVCAR-4 assessed as growth inhibition at 10 uM by NCI protocol relative to control; assay type: functional; conditions: read-out: GI; method in brief: as §1
# [28] = tested on: OVCAR-8; test: Cytotoxicity against human OVCAR-8 assessed as growth inhibition at 10 uM by NCI protocol relative to control; assay type: functional; conditions: read-out: GI; method in brief: as §1
# [29] = tested on: NCI/ADR-RES; test: Cytotoxicity against human NCl/ADR-RES assessed as growth inhibition at 10 uM by NCI protocol relative to control; assay type: functional; conditions: read-out: GI; method in brief: as §1
# [30] = tested on: SK-OV-3; test: Cytotoxicity against human SK-OV-3 assessed as growth inhibition at 10 uM by NCI protocol relative to control; assay type: functional; conditions: read-out: GI; method in brief: as §1
# [31] = tested on: 786-0; test: Cytotoxicity against human 786-0 assessed as growth inhibition at 10 uM by NCI protocol relative to control; assay type: functional; conditions: read-out: GI; method in brief: as §1
# [32] = tested on: A498; test: Cytotoxicity against human A498 assessed as growth inhibition at 10 uM by NCI protocol relative to control; assay type: functional; conditions: read-out: GI; method in brief: as §1
# [33] = tested on: ACHN; test: Cytotoxicity against human ACHN assessed as growth inhibition at 10 uM by NCI protocol relative to control; assay type: functional; conditions: read-out: GI; method in brief: as §1
# [34] = tested on: CAKI-1; test: Cytotoxicity against human Caki1 assessed as growth inhibition at 10 uM by NCI protocol relative to control; assay type: functional; conditions: read-out: GI; method in brief: as §1
# [35] = tested on: RXF 393; test: Cytotoxicity against human RXF 393 assessed as growth inhibition at 10 uM by NCI protocol relative to control; assay type: functional; conditions: read-out: GI; method in brief: as §1
# [36] = tested on: SN12C; test: Cytotoxicity against human SN12C assessed as growth inhibition at 10 uM by NCI protocol relative to control; assay type: functional; conditions: read-out: GI; method in brief: as §2
# [37] = tested on: PC-3; test: Cytotoxicity against human PC3 assessed as growth inhibition at 10 uM by NCI protocol relative to control; assay type: functional; conditions: read-out: GI; method in brief: as §1
# [38] = tested on: MCF7; test: Cytotoxicity against human MCF7 assessed as growth inhibition at 10 uM by NCI protocol relative to control; assay type: functional; conditions: read-out: GI; method in brief: as §1
# [39] = tested on: MDA-MB-231; test: Cytotoxicity against human MDA-MB-231 assessed as growth inhibition at 10 uM by NCI protocol relative to control; assay type: functional; conditions: read-out: GI; method in brief: as §1
# [40] = tested on: Hs-578T; test: Cytotoxicity against human HS 578T assessed as growth inhibition at 10 uM by NCI protocol relative to control; assay type: functional; conditions: read-out: GI; method in brief: as §1
# [41] = tested on: MDA-MB-468; test: Cytotoxicity against human MDA-MB-468 assessed as growth inhibition at 10 uM by NCI protocol relative to control; assay type: functional; conditions: read-out: GI; method in brief: as §1
compound,measurement,setting,value
Cc1ccc(-c2csc(NC(=O)CN3CCN(c4cc(=O)[nH]c5ccc(F)cc45)CC3)n2)cc1,inhibition of growth at 10 µM,[1],42.4%
same,inhibition of growth at 10 µM,[2],53.2%
same,inhibition of growth at 10 µM,[3],51.1%
same,inhibition of growth at 10 µM,[4],43.7%
same,inhibition of growth at 10 µM,[5],42.1%
same,inhibition of growth at 10 µM,[6],39.7%
same,inhibition of growth at 10 µM,[7],21.6%
same,inhibition of growth at 10 µM,[8],21.4%
same,inhibition of growth at 10 µM,[9],34.1%
same,inhibition of growth at 10 µM,[10],21.5%
same,inhibition of growth at 10 µM,[11],13.3%
same,inhibition of growth at 10 µM,[12],37%
same,inhibition of growth at 10 µM,[13],14.5%
same,inhibition of growth at 10 µM,[14],20.3%
same,inhibition of growth at 10 µM,[15],32.7%
same,inhibition of growth at 10 µM,[16],32.6%
same,inhibition of growth at 10 µM,[17],44.4%
same,inhibition of growth at 10 µM,[18],23.9%
same,inhibition of growth at 10 µM,[19],43.5%
same,growth inhibition (GI),[20],inactive
same,inhibition of growth at 10 µM,[21],10.2%
same,inhibition of growth at 10 µM,[22],17.8%
same,inhibition of growth at 10 µM,[23],44%
same,inhibition of growth at 10 µM,[24],37.5%
same,inhibition of growth at 10 µM,[25],33.9%
same,inhibition of growth at 10 µM,[26],52.6%
same,inhibition of growth at 10 µM,[27],30.6%
same,inhibition of growth at 10 µM,[28],23.2%
same,inhibition of growth at 10 µM,[29],38.4%
same,inhibition of growth at 10 µM,[30],11%
same,inhibition of growth at 10 µM,[31],25.6%
same,inhibition of growth at 10 µM,[32],56.6%
same,inhibition of growth at 10 µM,[33],44.1%
same,inhibition of growth at 10 µM,[34],52.6%
same,inhibition of growth at 10 µM,[35],27%
same,inhibition of growth at 10 µM,[36],45.1%
same,inhibition of growth at 10 µM,[37],55.9%
same,inhibition of growth at 10 µM,[38],33.5%
same,inhibition of growth at 10 µM,[39],19%
same,inhibition of growth at 10 µM,[40],41.4%
same,inhibition of growth at 10 µM,[41],41.5%
